Published values gathered from unrelated publications.
Target: Rhodopsin kinase GRK7 (GRK7, Homo sapiens, UniProt Q8WTQ7)
Residues used in one study (Q8WTQ7 1-553): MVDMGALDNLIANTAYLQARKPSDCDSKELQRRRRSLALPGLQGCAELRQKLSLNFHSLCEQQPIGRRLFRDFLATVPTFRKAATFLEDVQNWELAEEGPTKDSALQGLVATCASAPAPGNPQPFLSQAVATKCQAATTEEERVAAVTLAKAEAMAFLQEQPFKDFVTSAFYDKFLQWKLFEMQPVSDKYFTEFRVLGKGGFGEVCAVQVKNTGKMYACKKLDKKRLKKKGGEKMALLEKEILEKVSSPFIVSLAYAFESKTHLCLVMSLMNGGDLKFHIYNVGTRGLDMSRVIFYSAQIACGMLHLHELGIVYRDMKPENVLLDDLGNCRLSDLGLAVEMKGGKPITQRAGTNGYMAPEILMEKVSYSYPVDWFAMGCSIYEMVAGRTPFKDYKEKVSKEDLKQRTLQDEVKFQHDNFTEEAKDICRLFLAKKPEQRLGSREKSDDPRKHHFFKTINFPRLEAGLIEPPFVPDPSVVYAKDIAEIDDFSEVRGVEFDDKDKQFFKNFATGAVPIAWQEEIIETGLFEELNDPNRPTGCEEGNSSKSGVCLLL

SMILES	effect on	method	tested at	remaining binding [%]
COc1cc(-c2cn(C3CCc4c(F)cccc4N(CC(F)(F)F)C3=O)nn2)ccc1-n1cnc(C)c1 (stereo not shown)	cell-free assay	competition with immobilised ligand	1 µM	100
C[C@@H](c1ccc(-n2cnc3c(N)ncnc32)cc1)N1CCc2nn(C)c(Cc3ccccc3)c2C1=O	binding	competition with immobilised ligand	0.1 µM	72
COc1cc(-c2cn(C3CCc4ccccc4N(CC(F)(F)F)C3=O)nn2)ccc1-n1ccc(C)n1 (stereo not shown)	cell-free assay	competition with immobilised ligand	1 µM	87
O=C(NCC1CCOCC1)c1n[nH]cc1NC(=O)c1c(F)cccc1F	binding	competition with immobilised ligand	1 µM	89
N[C@H]1CCN(c2nccc(-c3cnn4ncccc34)n2)C1	binding	–	1 µM	100
O=C(c1ccc(Nc2ncc(Cl)c(-c3cc4ccccc4s3)n2)cc1)N1CCC(N2CCCC2)CC1	binding	competition with immobilised ligand	1 µM	56
CN(C)c1nccc(-c2cnc3ncccn23)n1	binding	–	1 µM	41
C=CC(=O)N1CCC(C(=O)NCC(=O)N2CCN(c3nc(-c4cnc(N)nc4C(F)F)nc(N4CCOCC4)n3)CC2)CC1	binding	competition with immobilised ligand	1 µM	87
O=C(NCCCN1CCOCC1)c1ccc(Nc2ncc(Cl)c(-c3ccc(Cl)s3)n2)cc1	binding	competition with immobilised ligand	1 µM	90
O=C(Nc1cccnn1)N1CC(C/C=C/c2cncc(Oc3ccc(C(F)(F)F)cn3)n2)C1	cell-free assay	competition with immobilised ligand	1 µM	85
CN(c1nccc(-c2cnn3ncccc23)n1)C1CC1	binding	–	1 µM	100
O=C(NCc1ncc(C(F)(F)F)cc1Cl)c1ccc2c(c1)C1(CCS(=O)(=O)CC1)[C@H](C1CC1)N2S(=O)(=O)c1ccc(F)cc1	cell-free assay	competition with immobilised ligand	1 µM	80
CNC(=O)[C@@H]1CC[C@@H](n2c(-c3ccc4cnccc4c3)nc3ccc(C(=O)NCc4cccc(C(N)=O)c4)cc32)C1	binding	competition with immobilised ligand	1 µM	100
FC(F)(F)c1ccc2c(c1)nc(-c1cccnc1)n2C1CC1	cell-free assay	competition with immobilised ligand	1 µM	81
CN(CCCC(F)(F)F)c1nccc(-c2cnn3ncccc23)n1	binding	–	1 µM	93
CCCOc1ccc([C@@H]2[C@@H](C(=O)O)[C@H](c3ccc4c(c3)OCO4)CN2CC(=O)Nc2c(CC)cccc2CC)cc1	cell-free assay	competition with immobilised ligand	1 µM	99
CN(C)c1ncc(F)c(-c2cnn3ncccc23)n1	binding	–	1 µM	100
Nc1ncc2c(n1)-c1c([nH]c3ccc(C#CC4CC4)cc13)CCCC2	binding	competition with immobilised ligand	1 µM	93
O=C(Nc1ccc(Oc2ccc(F)cc2)cc1)N1CCc2ncccc2[C@H]1c1ccc(F)cc1	cell-free assay	competition with immobilised ligand	1 µM	100
Cc1cnc(Nc2ccc(C(=O)N3CCC(N4CCCC4)CC3)cc2)nc1-c1cc2ccccc2s1	binding	competition with immobilised ligand	1 µM	29
F[C@@H]1CCN(c2nccc(-c3cnn4ncccc34)n2)C1	binding	–	1 µM	100
FC(F)(F)Oc1cccc(-c2cnc3ccc(-c4ccncc4)nn23)c1	cell-free assay	competition with immobilised ligand	5 µM	24
